System: U2OS
Assay: Multiplex assay against U2OS
Format: toxicity, cell-based
Details: human
Summary of the method: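 Hoechst33342, BioTracker Green Microtubule Cytoskeleton Dye, MitoTracker Red and Annexin V Alexa Fluor 680 were added to live cells at seeding, and imaging on a CQ1 microscope at 37°C and 5% CO2 followed compound addition. Gating by CellPathfinder machine learning separated cells into Hoechst high-intensity objects or normal cells, then normal cells into healthy, pyknosed or fragmented nuclei, then pyknosed cells into mitotic or apoptotic. Per cents of healthy-nucleus cells are reported for the tubulin, mitochondrial-mass and membrane-permeability phenotypes.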

[1] = 12 h, 1 µM, compound concentration 1 uM, replicate 1
[2] = 12 h, 1 µM, compound concentration 1 uM, replicate 2
[3] = 12 h, 10 µM, compound concentration 10 uM, replicate 1
[4] = 12 h, 10 µM, compound concentration 10 uM, replicate 2
[5] = 24 h, 1 µM, compound concentration 1 uM, replicate 1
[6] = 24 h, 1 µM, compound concentration 1 uM, replicate 2
[7] = 24 h, 10 µM, compound concentration 10 uM, replicate 1
[8] = 24 h, 10 µM, compound concentration 10 uM, replicate 2
[9] = 48 h, 1 µM, compound concentration 1 uM, replicate 1
[10] = 48 h, 1 µM, compound concentration 1 uM, replicate 2
[11] = 48 h, 10 µM, compound concentration 10 uM, replicate 1
[12] = 48 h, 10 µM, compound concentration 10 uM, replicate 2

Structure (SMILES): Cl.Clc1ccc2nsnc2c1NC1=NCCN1 [TIZANIDINE HYDROCHLORIDE]
- Population Apoptotic (%) [1]: 82%
- Population Fragmented Nuclei (%) [1]: 20%
- Population Healthy Nuclei (%) [1]: 73%
- Population Hoechst High Intensity Objects (%) [1]: 2%
- Population Membrane Permeable-Phenotype (%) [1]: 6%
- Population Mitochondria Different-Phenotype (%) [1]: 1%
- Population Mitotic Cells (%) [1]: 17%
- Population Normal (%) [1]: 97%
- Population Pyknosed Nuclei (%) [1]: 5%
- Population Tubulin-Different-Phenotype (%) [1]: 2%
- Total Cell Count [1]: 306
- Population Apoptotic (%) [2]: 85%
- Population Fragmented Nuclei (%) [2]: 10%
- Population Healthy Nuclei (%) [2]: 78%
- Population Hoechst High Intensity Objects (%) [2]: 1%
- Population Membrane Permeable-Phenotype (%) [2]: 3%
- Population Mitochondria Different-Phenotype (%) [2]: 2%
- Population Mitotic Cells (%) [2]: 14%
- Population Normal (%) [2]: 98%
- Population Pyknosed Nuclei (%) [2]: 10%
- Population Tubulin-Different-Phenotype (%) [2]: 3%
- Total Cell Count [2]: 140
- Population Apoptotic (%) [3]: 77%
- Population Fragmented Nuclei (%) [3]: 31%
- Population Healthy Nuclei (%) [3]: 61%
- Population Hoechst High Intensity Objects (%) [3]: 2%
- Population Membrane Permeable-Phenotype (%) [3]: 7%
- Population Mitochondria Different-Phenotype (%) [3]: 2%
- Population Mitotic Cells (%) [3]: 22%
- Population Normal (%) [3]: 97%
- Population Pyknosed Nuclei (%) [3]: 6%
- Population Tubulin-Different-Phenotype (%) [3]: 2%
- Total Cell Count [3]: 280
- Population Apoptotic (%) [4]: 90%
- Population Fragmented Nuclei (%) [4]: 22%
- Population Healthy Nuclei (%) [4]: 66%
- Population Membrane Permeable-Phenotype (%) [4]: 14%
- Population Mitochondria Different-Phenotype (%) [4]: 7%
- Population Mitotic Cells (%) [4]: 10%
- Population Pyknosed Nuclei (%) [4]: 10%
- Population Tubulin-Different-Phenotype (%) [4]: 15%
- Total Cell Count [4]: 98
- Population Apoptotic (%) [5]: 90%
- Population Fragmented Nuclei (%) [5]: 19%
- Population Healthy Nuclei (%) [5]: 72%
- Population Hoechst High Intensity Objects (%) [5]: 0%
- Population Membrane Permeable-Phenotype (%) [5]: 4%
- Population Mitochondria Different-Phenotype (%) [5]: 2%
- Population Mitotic Cells (%) [5]: 9%
- Population Normal (%) [5]: 99%
- Population Pyknosed Nuclei (%) [5]: 8%
- Population Tubulin-Different-Phenotype (%) [5]: 5%
- Total Cell Count [5]: 381
- Population Apoptotic (%) [6]: 89%
- Population Fragmented Nuclei (%) [6]: 15%
- Population Healthy Nuclei (%) [6]: 73%
- Population Hoechst High Intensity Objects (%) [6]: 4%
- Population Membrane Permeable-Phenotype (%) [6]: 7%
- Population Mitochondria Different-Phenotype (%) [6]: 4%
- Population Mitotic Cells (%) [6]: 10%
- Population Normal (%) [6]: 95%
- Population Pyknosed Nuclei (%) [6]: 11%
- Population Tubulin-Different-Phenotype (%) [6]: 6%
- Total Cell Count [6]: 172
- Population Apoptotic (%) [7]: 65%
- Population Fragmented Nuclei (%) [7]: 29%
- Population Healthy Nuclei (%) [7]: 62%
- Population Hoechst High Intensity Objects (%) [7]: 2%
- Population Membrane Permeable-Phenotype (%) [7]: 4%
- Population Mitochondria Different-Phenotype (%) [7]: 1%
- Population Mitotic Cells (%) [7]: 34%
- Population Normal (%) [7]: 97%
- Population Pyknosed Nuclei (%) [7]: 8%
- Population Tubulin-Different-Phenotype (%) [7]: 1%
- Total Cell Count [7]: 327
- Population Apoptotic (%) [8]: 86%
- Population Fragmented Nuclei (%) [8]: 25%
- Population Healthy Nuclei (%) [8]: 61%
- Population Membrane Permeable-Phenotype (%) [8]: 12%
- Population Mitochondria Different-Phenotype (%) [8]: 7%
- Population Mitotic Cells (%) [8]: 13%
- Population Pyknosed Nuclei (%) [8]: 13%
- Population Tubulin-Different-Phenotype (%) [8]: 11%
- Total Cell Count [8]: 118
- Population Apoptotic (%) [9]: 86%
- Population Fragmented Nuclei (%) [9]: 11%
- Population Healthy Nuclei (%) [9]: 80%
- Population Hoechst High Intensity Objects (%) [9]: 1%
- Population Membrane Permeable-Phenotype (%) [9]: 2%
- Population Mitochondria Different-Phenotype (%) [9]: 1%
- Population Mitotic Cells (%) [9]: 13%
- Population Normal (%) [9]: 98%
- Population Pyknosed Nuclei (%) [9]: 7%
- Population Tubulin-Different-Phenotype (%) [9]: 2%
- Total Cell Count [9]: 512
- Population Apoptotic (%) [10]: 90%
- Population Fragmented Nuclei (%) [10]: 17%
- Population Healthy Nuclei (%) [10]: 74%
- Population Hoechst High Intensity Objects (%) [10]: 3%
- Population Membrane Permeable-Phenotype (%) [10]: 5%
- Population Mitochondria Different-Phenotype (%) [10]: 2%
- Population Mitotic Cells (%) [10]: 9%
- Population Normal (%) [10]: 96%
- Population Pyknosed Nuclei (%) [10]: 8%
- Population Tubulin-Different-Phenotype (%) [10]: 3%
- Total Cell Count [10]: 260
- Population Apoptotic (%) [11]: 93%
- Population Fragmented Nuclei (%) [11]: 18%
- Population Healthy Nuclei (%) [11]: 75%
- Population Hoechst High Intensity Objects (%) [11]: 2%
- Population Membrane Permeable-Phenotype (%) [11]: 5%
- Population Mitochondria Different-Phenotype (%) [11]: 1%
- Population Mitotic Cells (%) [11]: 6%
- Population Normal (%) [11]: 97%
- Population Pyknosed Nuclei (%) [11]: 6%
- Population Tubulin-Different-Phenotype (%) [11]: 3%
- Total Cell Count [11]: 459
- Population Apoptotic (%) [12]: 76%
- Population Fragmented Nuclei (%) [12]: 22%
- Population Healthy Nuclei (%) [12]: 65%
- Population Hoechst High Intensity Objects (%) [12]: 4%
- Population Membrane Permeable-Phenotype (%) [12]: 15%
- Population Mitochondria Different-Phenotype (%) [12]: 5%
- Population Mitotic Cells (%) [12]: 23%
- Population Normal (%) [12]: 95%
- Population Pyknosed Nuclei (%) [12]: 11%
- Population Tubulin-Different-Phenotype (%) [12]: 7%
- Total Cell Count [12]: 149

Structure (SMILES): Cc1ccc(/C(=C\CN2CCCC2)c2ccccn2)cc1 [TRIPROLIDINE]
- Population Apoptotic (%) [1]: 85%
- Population Fragmented Nuclei (%) [1]: 29%
- Population Healthy Nuclei (%) [1]: 61%
- Population Hoechst High Intensity Objects (%) [1]: 2%
- Population Membrane Permeable-Phenotype (%) [1]: 4%
- Population Mitochondria Different-Phenotype (%) [1]: 2%
- Population Mitotic Cells (%) [1]: 15%
- Population Normal (%) [1]: 97%
- Population Pyknosed Nuclei (%) [1]: 8%
- Population Tubulin-Different-Phenotype (%) [1]: 1%
- Total Cell Count [1]: 244
- Population Fragmented Nuclei (%) [2]: 18%
- Population Healthy Nuclei (%) [2]: 70%
- Population Hoechst High Intensity Objects (%) [2]: 3%
- Population Membrane Permeable-Phenotype (%) [2]: 6%
- Population Mitochondria Different-Phenotype (%) [2]: 1%
- Population Mitotic Cells (%) [2]: 14%
- Population Normal (%) [2]: 96%
- Population Pyknosed Nuclei (%) [2]: 11%
- Population Tubulin-Different-Phenotype (%) [2]: 5%
- Total Cell Count [2]: 126
- Population Apoptotic (%) [3]: 87%
- Population Fragmented Nuclei (%) [3]: 25%
- Population Healthy Nuclei (%) [3]: 64%
- Population Hoechst High Intensity Objects (%) [3]: 3%
- Population Membrane Permeable-Phenotype (%) [3]: 29%
- Population Mitochondria Different-Phenotype (%) [3]: 23%
- Population Mitotic Cells (%) [3]: 12%
- Population Normal (%) [3]: 96%
- Population Pyknosed Nuclei (%) [3]: 9%
- Population Tubulin-Different-Phenotype (%) [3]: 24%
- Total Cell Count [3]: 264
- Population Apoptotic (%) [4]: 75%
- Population Fragmented Nuclei (%) [4]: 15%
- Population Healthy Nuclei (%) [4]: 77%
- Population Hoechst High Intensity Objects (%) [4]: 0%
- Population Membrane Permeable-Phenotype (%) [4]: 14%
- Population Mitochondria Different-Phenotype (%) [4]: 18%
- Population Mitotic Cells (%) [4]: 25%
- Population Normal (%) [4]: 99%
- Population Pyknosed Nuclei (%) [4]: 7%
- Population Tubulin-Different-Phenotype (%) [4]: 15%
- Total Cell Count [4]: 114
- Population Apoptotic (%) [5]: 89%
- Population Fragmented Nuclei (%) [5]: 23%
- Population Healthy Nuclei (%) [5]: 66%
- Population Hoechst High Intensity Objects (%) [5]: 1%
- Population Membrane Permeable-Phenotype (%) [5]: 4%
- Population Mitochondria Different-Phenotype (%) [5]: 3%
- Population Mitotic Cells (%) [5]: 10%
- Population Normal (%) [5]: 98%
- Population Pyknosed Nuclei (%) [5]: 9%
- Population Tubulin-Different-Phenotype (%) [5]: 2%
- Total Cell Count [5]: 297
- Population Apoptotic (%) [6]: 81%
- Population Fragmented Nuclei (%) [6]: 20%
- Population Healthy Nuclei (%) [6]: 68%
- Population Hoechst High Intensity Objects (%) [6]: 4%
- Population Membrane Permeable-Phenotype (%) [6]: 9%
- Population Mitochondria Different-Phenotype (%) [6]: 6%
- Population Mitotic Cells (%) [6]: 18%
- Population Normal (%) [6]: 96%
- Population Pyknosed Nuclei (%) [6]: 11%
- Population Tubulin-Different-Phenotype (%) [6]: 5%
- Total Cell Count [6]: 150
- Population Apoptotic (%) [7]: 75%
- Population Fragmented Nuclei (%) [7]: 27%
- Population Healthy Nuclei (%) [7]: 62%
- Population Hoechst High Intensity Objects (%) [7]: 2%
- Population Membrane Permeable-Phenotype (%) [7]: 12%
- Population Mitochondria Different-Phenotype (%) [7]: 15%
- Population Mitotic Cells (%) [7]: 24%
- Population Normal (%) [7]: 97%
- Population Pyknosed Nuclei (%) [7]: 10%
- Population Tubulin-Different-Phenotype (%) [7]: 8%
- Total Cell Count [7]: 320
- Population Apoptotic (%) [8]: 78%
- Population Fragmented Nuclei (%) [8]: 19%
- Population Healthy Nuclei (%) [8]: 70%
- Population Hoechst High Intensity Objects (%) [8]: 1%
- Population Membrane Permeable-Phenotype (%) [8]: 11%
- Population Mitochondria Different-Phenotype (%) [8]: 13%
- Population Mitotic Cells (%) [8]: 21%
- Population Normal (%) [8]: 98%
- Population Pyknosed Nuclei (%) [8]: 9%
- Population Tubulin-Different-Phenotype (%) [8]: 6%
- Total Cell Count [8]: 149
- Population Apoptotic (%) [9]: 86%
- Population Fragmented Nuclei (%) [9]: 17%
- Population Healthy Nuclei (%) [9]: 73%
- Population Hoechst High Intensity Objects (%) [9]: 2%
- Population Membrane Permeable-Phenotype (%) [9]: 3%
- Population Mitochondria Different-Phenotype (%) [9]: 3%
- Population Mitotic Cells (%) [9]: 13%
- Population Normal (%) [9]: 97%
- Population Pyknosed Nuclei (%) [9]: 9%
- Population Tubulin-Different-Phenotype (%) [9]: 3%
- Total Cell Count [9]: 398
- Population Apoptotic (%) [10]: 76%
- Population Healthy Nuclei (%) [10]: 75%
- Population Hoechst High Intensity Objects (%) [10]: 3%
- Population Membrane Permeable-Phenotype (%) [10]: 5%
- Population Mitotic Cells (%) [10]: 23%
- Population Normal (%) [10]: 96%
- Population Pyknosed Nuclei (%) [10]: 6%
- Population Tubulin-Different-Phenotype (%) [10]: 4%
- Total Cell Count [10]: 209
- Population Apoptotic (%) [11]: 86%
- Population Fragmented Nuclei (%) [11]: 24%
- Population Healthy Nuclei (%) [11]: 65%
- Population Hoechst High Intensity Objects (%) [11]: 2%
- Population Membrane Permeable-Phenotype (%) [11]: 11%
- Population Mitochondria Different-Phenotype (%) [11]: 8%
- Population Mitotic Cells (%) [11]: 13%
- Population Normal (%) [11]: 97%
- Population Pyknosed Nuclei (%) [11]: 9%
- Population Tubulin-Different-Phenotype (%) [11]: 7%
- Total Cell Count [11]: 453
- Population Apoptotic (%) [12]: 89%
- Population Fragmented Nuclei (%) [12]: 15%
- Population Healthy Nuclei (%) [12]: 74%
- Population Hoechst High Intensity Objects (%) [12]: 4%
- Population Membrane Permeable-Phenotype (%) [12]: 9%
- Population Mitotic Cells (%) [12]: 10%
- Population Normal (%) [12]: 95%
- Population Tubulin-Different-Phenotype (%) [12]: 6%
- Total Cell Count [12]: 203
